Columns and labels:
Format in all cases: functional
Oryctolagus cuniculus [1] = assay: Number of rabbits convulsed at 4 mg/kg, iv out of 1 rabbit tested
Method in brief: (§1)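 Adult tetrahydrocannabinol-seizure susceptible (THC-SS) rabbits, 2–4 kg, dosed intravenously with cannabinoid in 10% polysorbate 80/90% physiological saline. Presence or absence of behavioral convulsion was recorded within 20 min. Animals were reused for several compounds or doses, with at least 7 days between trials and treatments given in random order. Every rabbit also received 0.05 mg/kg Δ9-THC at least once. Aim was four rabbits per dose.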

Oryctolagus cuniculus [2] = assay: Number of rabbits convulsed at 0.5 mg/kg, iv out of 1 rabbit tested; method in brief: as §1
Oryctolagus cuniculus [3] = assay: Number of rabbits convulsed at 2 mg/kg, iv out of 2 rabbits tested; method in brief: as §1
Oryctolagus cuniculus [4] = assay: Number of rabbits convulsed at 1 mg/kg, iv out of 4 rabbits tested; method in brief: as §1
Oryctolagus cuniculus [5] = assay: Number of rabbits convulsed at 1 mg/kg, iv out of 1 rabbits tested; method in brief: as §1
Oryctolagus cuniculus [6] = assay: Number of rabbits convulsed at 0.25 mg/kg, iv out of 1 rabbits tested; method in brief: as §1
Oryctolagus cuniculus [7] = assay: Number of rabbits convulsed at 0.5 mg/kg, iv out of 1 rabbits tested; method in brief: as §1
Oryctolagus cuniculus [8] = assay: Number of rabbits convulsed at 0.01 mg/kg, iv out of 4 rabbits tested; method in brief: as §1
Oryctolagus cuniculus [9] = assay: Number of rabbits convulsed at 0.05 mg/kg, iv out of 4 rabbits tested; method in brief: as §1
Oryctolagus cuniculus [10] = assay: Number of rabbits convulsed at 0.5 mg/kg, iv out of 4 rabbits tested; method in brief: as §1
Oryctolagus cuniculus [11] = assay: Number of rabbits convulsed at 0.9 mg/kg, iv out of 3 rabbits tested; method in brief: as §1
Oryctolagus cuniculus [12] = assay: Number of rabbits convulsed at 20 mg/kg, iv out of 3 rabbits tested; method in brief: as §1
Oryctolagus cuniculus [13] = assay: Number of rabbits convulsed at 0.1 mg/kg, iv out of 4 rabbits tested; method in brief: as §1
Oryctolagus cuniculus [14] = assay: Number of rabbits convulsed at 0.005 mg/kg, iv out of 4 rabbits tested; method in brief: as §1
Oryctolagus cuniculus [15] = assay: Number of rabbits convulsed at 0.9 mg/kg, iv out of 4 rabbits tested; method in brief: as §1
Oryctolagus cuniculus [16] = assay: Number of rabbits convulsed at 0.1 mg/kg, iv out of 2 rabbits tested; method in brief: as §1
Oryctolagus cuniculus [17] = assay: Number of rabbits convulsed at 0.5 mg/kg, iv out of 3 rabbits tested; method in brief: as §1
Oryctolagus cuniculus [18] = assay: Number of rabbits convulsed at 20 mg/kg, iv out of 2 rabbits tested; method in brief: as §1
Oryctolagus cuniculus [19] = assay: Number of rabbits convulsed at 0.9 mg/kg, iv out of 1 rabbits tested; method in brief: as §1
Oryctolagus cuniculus [20] = assay: Number of rabbits convulsed at 0.1 mg/kg, iv out of 1 rabbits tested; method in brief: as §1
Oryctolagus cuniculus [21] = assay: Number of rabbits convulsed at 10 mg/kg, iv out of 1 rabbit tested; method in brief: as §1
Oryctolagus cuniculus [22] = assay: Number of rabbits convulsed at 5 mg/kg, iv out of 1 rabbit tested; method in brief: as §1
Oryctolagus cuniculus [23] = assay: Number of rabbits convulsed at 1 mg/kg, iv out of 3 rabbits tested; method in brief: as §1
Oryctolagus cuniculus [24] = assay: Number of rabbits convulsed at 0.05 mg/kg, iv out of 3 rabbits tested; method in brief: as §1
Oryctolagus cuniculus [25] = assay: Number of rabbits convulsed at 5 mg/kg, iv out of 1 rabbits tested; method in brief: as §1
Oryctolagus cuniculus [26] = assay: Number of rabbits convulsed at 10 mg/kg, iv out of 1 rabbits tested; method in brief: as §1
Oryctolagus cuniculus [27] = assay: Number of rabbits convulsed at 0.25 mg/kg, iv out of 5 rabbits tested; method in brief: as §1
Oryctolagus cuniculus [28] = assay: Number of rabbits convulsed at 20 mg/kg, iv out of 1 rabbits tested; method in brief: as §1
Oryctolagus cuniculus [29] = assay: Number of rabbits convulsed at 5 mg/kg, iv out of 4 rabbits tested; method in brief: as §1
Oryctolagus cuniculus [30] = assay: Number of rabbits convulsed at 0.5 mg/kg, iv out of 7 rabbits tested; method in brief: as §1
Oryctolagus cuniculus [31] = assay: Number of rabbits convulsed at 0.05 mg/kg, iv out of 2 rabbits tested; method in brief: as §1
Oryctolagus cuniculus [32] = assay: Number of rabbits convulsed at 8 mg/kg, iv out of 2 rabbits tested; method in brief: as §1
Oryctolagus cuniculus [33] = assay: Number of rabbits convulsed at 15 mg/kg, iv out of 1 rabbit tested; method in brief: as §1
Oryctolagus cuniculus [34] = assay: Number of rabbits convulsed at 20 mg/kg, iv out of 4 rabbits tested; method in brief: as §1
Oryctolagus cuniculus [35] = assay: Number of rabbits convulsed at 8 mg/kg, iv out of 1 rabbit tested; method in brief: as §1
Oryctolagus cuniculus [36] = assay: Number of rabbits convulsed at 20 mg/kg, iv out of 6 rabbits tested; method in brief: as §1
Oryctolagus cuniculus [37] = assay: Number of rabbits convulsed at 15 mg/kg, iv out of 7 rabbits tested; method in brief: as §1
Oryctolagus cuniculus [38] = assay: Number of rabbits convulsed at 15 mg/kg, iv out of 10 rabbits tested; method in brief: as §1
Oryctolagus cuniculus [39] = assay: Number of rabbits convulsed at 10 mg/kg, iv out of 6 rabbits tested; method in brief: as §1
Oryctolagus cuniculus [40] = assay: Number of rabbits convulsed at 0.1 mg/kg, iv out of 10 rabbits tested; method in brief: as §1
Oryctolagus cuniculus [41] = assay: Number of rabbits convulsed at 0.5 mg/kg, iv out of 20 rabbits tested; method in brief: as §1
Oryctolagus cuniculus [42] = assay: Number of rabbits convulsed at 0.05 mg/kg, iv out of 14 rabbits tested; method in brief: as §1
Oryctolagus cuniculus [43] = assay: Number of rabbits convulsed at 0.9 mg/kg, iv out of 9 rabbits tested; method in brief: as §1

## CCCCCc1cc(O)c2c(c1)OC(C)(C)c1ccc(CO)cc1-2
Oryctolagus cuniculus [1]
  No. of rabbits convulsed: 1
Oryctolagus cuniculus [2]
  No. of rabbits convulsed: 0
Oryctolagus cuniculus [3]
  No. of rabbits convulsed: 2
Oryctolagus cuniculus [4]
  No. of rabbits convulsed: 1

## CCCCCc1cc(O)c2c(c1)OC(C)(C)[C@@H]1CC=C(CO)CC21 (some centres not stated)
Oryctolagus cuniculus [5]
  No. of rabbits convulsed: 1
Oryctolagus cuniculus [6]
  No. of rabbits convulsed: 1
Oryctolagus cuniculus [7]
  No. of rabbits convulsed: 1
Oryctolagus cuniculus [8]
  No. of rabbits convulsed: 2
Oryctolagus cuniculus [9]
  No. of rabbits convulsed: 4

## CCCCCc1cc(O)c2c(c1)OC(C)(C)[C@@H]1C[C@H](O)C(C)=CC21 (some centres not stated)
Oryctolagus cuniculus [8]
  No. of rabbits convulsed: 2
Oryctolagus cuniculus [9]
  No. of rabbits convulsed: 4

## CCCCCc1cc(O)c2c(c1)OC(C)(C)[C@@H]1CC=C(C=O)CC21 (some centres not stated)
Oryctolagus cuniculus [8]
  No. of rabbits convulsed: 0
Oryctolagus cuniculus [9]
  No. of rabbits convulsed: 4
Oryctolagus cuniculus [10]
  No. of rabbits convulsed: 4

## CCCCCc1cc(O)c2c(c1)OC(C)(C)C1=C2CCCC1
Oryctolagus cuniculus [11]
  No. of rabbits convulsed: 0
Oryctolagus cuniculus [12]
  No. of rabbits convulsed: 1

## CCCCCCC(C)(C)c1cc(O)c2c(c1)OC(C)(C)[C@@H]1CCC(=O)CC21 (some centres not stated)
Oryctolagus cuniculus [13]
  No. of rabbits convulsed: 4
Oryctolagus cuniculus [8]
  No. of rabbits convulsed: 4
Oryctolagus cuniculus [14]
  No. of rabbits convulsed: 3

## CCCCCc1cc(O)c2c(c1)OC(C)(C)C1=C2CC(C)CC1 (configuration not stated)
Oryctolagus cuniculus [15]
  No. of rabbits convulsed: 4
Oryctolagus cuniculus [16]
  No. of rabbits convulsed: 0
Oryctolagus cuniculus [17]
  No. of rabbits convulsed: 2

## CCCCCc1cc(O)c2c(c1)OC(C)(C)[C@@H]1C[C@@H](O)C(C)=CC21 (some centres not stated)
Oryctolagus cuniculus [18]
  No. of rabbits convulsed: 0
Oryctolagus cuniculus [19]
  No. of rabbits convulsed: 0
Oryctolagus cuniculus [20]
  No. of rabbits convulsed: 0

## CCCCCc1cc(O)c2c(c1)OC(C)(C)[C@@H]1CC=C(C(=O)O)CC21 (some centres not stated)
Oryctolagus cuniculus [18]
  No. of rabbits convulsed: 2
Oryctolagus cuniculus [21]
  No. of rabbits convulsed: 0
Oryctolagus cuniculus [22]
  No. of rabbits convulsed: 0
Oryctolagus cuniculus [23]
  No. of rabbits convulsed: 0

## CCCCCC(C)C(C)c1cc(O)c2c(c1)OC(C)(C)[C@@H]1CC=C(C)CC21 (some centres not stated)
Oryctolagus cuniculus [24]
  No. of rabbits convulsed: 3
Oryctolagus cuniculus [8]
  No. of rabbits convulsed: 3

## CCCCCc1cc(O)c2c(c1)OC(C)(C)[C@@H]1CCC(C)CC21 (some centres not stated)
Oryctolagus cuniculus [20]
  No. of rabbits convulsed: 1
Oryctolagus cuniculus [7]
  No. of rabbits convulsed: 1
Oryctolagus cuniculus [25]
  No. of rabbits convulsed: 1
Oryctolagus cuniculus [9]
  No. of rabbits convulsed: 2
Oryctolagus cuniculus [23]
  No. of rabbits convulsed: 3

## CCCCC(O)c1cc(O)c2c(c1)OC(C)(C)c1ccc(C)cc1-2 (configuration not stated)
Oryctolagus cuniculus [26]
  No. of rabbits convulsed: 0
Oryctolagus cuniculus [25]
  No. of rabbits convulsed: 0

## CC1=CC2c3c(O)cc(CCCCCO)cc3OC(C)(C)[C@@H]2CC1 (some centres not stated)
Oryctolagus cuniculus [13]
  No. of rabbits convulsed: 4
Oryctolagus cuniculus [9]
  No. of rabbits convulsed: 2

## CCCCCc1cc(O)c2c(c1)OC(C)(C)[C@@H]1CCC(CO)=CC21 (some centres not stated)
Oryctolagus cuniculus [13]
  No. of rabbits convulsed: 4
Oryctolagus cuniculus [8]
  No. of rabbits convulsed: 3
Oryctolagus cuniculus [9]
  No. of rabbits convulsed: 4
Oryctolagus cuniculus [27]
  No. of rabbits convulsed: 5

## CCCCCc1cc(O)c2c(c1)OC(C)(C)[C@@H]1CC=C(C)CC21 (single isomer, unassigned; (+))
Oryctolagus cuniculus [28]
  No. of rabbits convulsed: 1
Oryctolagus cuniculus [29]
  No. of rabbits convulsed: 2

## CCCCCc1cc(O)c2c(c1)OC(C)(C)[C@@H]1CC=C(C)CC21 (single isomer, unassigned; (-))
Oryctolagus cuniculus [30]
  No. of rabbits convulsed: 7
Oryctolagus cuniculus [13]
  No. of rabbits convulsed: 4
Oryctolagus cuniculus [9]
  No. of rabbits convulsed: 2

## CC(=O)Oc1cc(OC(C)CCCc2ccccc2)cc2c1[C@@H]1C[C@H](O)CC[C@H]1[C@H](C)N2 (single isomer, unassigned; (-)) [NANTRADOL]
Oryctolagus cuniculus [9]
  No. of rabbits convulsed: 3
Oryctolagus cuniculus [31]
  No. of rabbits convulsed: 2

## CCCCCc1cc(O)c2c(c1)OC(C)(CCC=C(C)C)C=C2 (configuration not stated) [CANNABICHROMENE]
Oryctolagus cuniculus [32]
  No. of rabbits convulsed: 0
Oryctolagus cuniculus [33]
  No. of rabbits convulsed: 0
Oryctolagus cuniculus [34]
  No. of rabbits convulsed: 1

## CCCCCc1cc(O)c2c(c1)OC1(C)CCC3C1C2C3(C)C (configuration not stated) [CANNABICYCLOL]
Oryctolagus cuniculus [18]
  No. of rabbits convulsed: 0
Oryctolagus cuniculus [35]
  No. of rabbits convulsed: 0

## C=C(C)[C@@H]1CCC(C)=C[C@H]1c1c(O)cc(CCCCC)cc1O [CANNABIDIOL]
Oryctolagus cuniculus [36]
  No. of rabbits convulsed: 0
Oryctolagus cuniculus [37]
  No. of rabbits convulsed: 0

## CCCCCc1cc(O)c2c(c1)OC(C)(C)c1ccc(C)cc1-2 [CANNABINOL]
Oryctolagus cuniculus [38]
  No. of rabbits convulsed: 10
Oryctolagus cuniculus [39]
  No. of rabbits convulsed: 4

## CCCCCc1cc(O)c2c(c1)OC(C)(C)[C@@H]1CCC(C)=C[C@@H]21 [DRONABINOL]
Oryctolagus cuniculus [40]
  No. of rabbits convulsed: 10
Oryctolagus cuniculus [41]
  No. of rabbits convulsed: 20
Oryctolagus cuniculus [26]
  No. of rabbits convulsed: 1
Oryctolagus cuniculus [42]
  No. of rabbits convulsed: 14
Oryctolagus cuniculus [8]
  No. of rabbits convulsed: 0
Oryctolagus cuniculus [43]
  No. of rabbits convulsed: 9

## CCCCCc1cc(O)cc(O)c1 [WHILE OLIVETOL]
Oryctolagus cuniculus [34]
  No. of rabbits convulsed: 0

Source: ChEMBL document CHEMBL1122061, “Use of a potential rabbit model for structure--behavioral activity studies of cannabinoids” (1982)
